Experimental data taken from ChEMBL document CHEMBL3352259, “Benzimidazole--ibuprofen/mesalamine conjugates: potential candidates for multifactorial diseases” (Eur J Med Chem, 2015).

Columns and labels:
Rattus norvegicus [1] = test: Antiinflammatory activity against carrageenan-induced ip dosed Wistar rat paw edema model assessed as inhibition of edema administered 30 mins prior to carrageenan challenge measured after 60 mins; type: functional
Summary of the method: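 Wistar rats (150-200 g, either sex), 150 µmol/kg i.p. 30 min before subplantar carrageenan; vehicle control 0.5% SCMC. Paw volume read at 0, 30, 60, 120, 180 min. % oedema inhibition = 100 − [(treated paw volume/control paw volume) × 100].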

Mus musculus [2] = test: Immunomodulatory activity in albino mouse assessed as change in carbon clearance index at 150 umol/kg, po for 5 days followed by carbon ink challenge; type: functional
Summary of the method: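 Albino mice (18-22 g), 6 per group, 150 µmol/kg p.o. daily for 5 days (control 0.5% SCMC, 0.3 mL). Carbon ink suspension (10 µL/g) given via tail vein 48 h later. Retro-orbital blood at 3 and 15 min, 25 µL into 2 mL 0.1% Na2CO3, OD read. K = (ln OD1 − ln OD2)/12. Mean ± SD.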

Mus musculus [3] = test: Immunomodulatory activity in albino mouse assessed as change in humoral antibody titre at 150 umol/kg, po for 7 days followed by sheep RBC challenge measured on day 14; type: functional
Summary of the method: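 Albino mice, 6 per group, 150 µmol/kg p.o. for 7 days. On day 7, challenged i.p. with 0.1 mL sheep RBC suspension (about 1×10^8 cells per 0.1 mL, saline-washed). Retro-orbital blood taken on day 14, serum separated at 2500 rpm for 10 min, and antibody titre determined by microtitre haemagglutination. Mean ± SD.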

Rattus norvegicus [4] = test: Antioxidant activity in Wistar rat assessed as GSH level measured per 100 mg of protein at 150 umol/kg, po administered for 3 days measured on day 4 (reference value: 184.10 +/- 4.19 umol); type: functional
Rattus norvegicus [5] = test: Antioxidant activity in Wistar rat assessed as catalase level measured per mg of protein at 150 umol/kg, po administered for 3 days measured on day 4 (reference value: 22.14 +/- 1.19 umol); type: functional
Rattus norvegicus [6] = test: Gastrointestinal toxicity in Wistar rat assessed as ulcer index at 150 umol/kg, po administered for 3 days measured on day 4 (reference value: 0.33 +/-0.20); type: organism-based; details: in vivo, 72 h
Rattus norvegicus [7] = test: Antioxidant activity in Wistar rat assessed as thiobarbituric acid reactive substance level measured per mg of protein at 150 umol/kg, po administered for 3 days measured on day 4 (reference value: 3.72 +/- 00.23 nmol); type: functional

SMILES	inhibition (INH) (Rattus norvegicus [1])	Activity (Mus musculus [2])	Activity (Mus musculus [3])	Activity (Rattus norvegicus [4])	Activity (Rattus norvegicus [5])	UI (Rattus norvegicus [6])	Activity (Rattus norvegicus [7])
Nc1ccc(O)c(C(=O)O)c1 [MESALAMINE]	50%	–	–	–	–	–	–
COc1ccc2nc(NC(=O)C(C)c3ccc(CC(C)C)cc3)[nH]c2c1 (stereo not drawn)	55.3%	52.9%	26.9%	–	–	–	–
Cc1ccc2nc(-c3cc(N)ccc3O)[nH]c2c1	52.4%	58.8%	42.3%	–	–	–	–
CC(C)Cc1ccc(C(C)C(=O)Nc2nc3ccc([N+](=O)[O-])cc3[nH]2)cc1 (stereo not drawn)	34.3%	23.5%	15.3%	–	–	–	–
COc1ccc2c(c1)c(CC(=O)O)c(C)n2C(=O)c1ccc(Cl)cc1 [INDOMETHACIN]	–	–	–	85.2 µmol	7.79 µmol	3.17	30.41 nmol
CC(C)Cc1ccc(C(C)C(=O)O)cc1 (stereo not drawn) [IBUPROFEN]	53.8%	–	–	–	–	–	–
COc1ccc2nc(NC(=O)c3cc(N)ccc3O)[nH]c2c1	50%	-29.4%	-34.6%	–	–	–	–
Cc1ccc2nc(NC(=O)C(C)c3ccc(CC(C)C)cc3)[nH]c2c1 (stereo not drawn)	54.1%	47.1%	23.1%	–	–	–	–
Nc1ccc(O)c(-c2nc3ccc([N+](=O)[O-])cc3[nH]2)c1	42.9%	41.2%	23%	–	–	–	–
CC(C)Cc1ccc(C(C)C(=O)Nc2nc3ccc(C(=O)c4ccccc4)cc3[nH]2)cc1 (stereo not drawn)	60.1%	64.7%	42.3%	–	–	–	–
Nc1ccc(O)c(C(=O)Nc2nc3ccc([N+](=O)[O-])cc3[nH]2)c1	36.9%	-41.1%	-50%	127.32 µmol	11.87 µmol	0.4	11.98 nmol
CC(C)Cc1ccc(C(C)c2nc3ccccc3[nH]2)cc1 (stereo not drawn)	57.1%	>100%	57.6%	158.6 µmol	18.26 µmol	0.92	5.9 nmol
CC(C)Cc1ccc(C(C)C(=O)Nc2nc3ccccc3[nH]2)cc1 (stereo not drawn)	53.8%	76.4%	38.4%	–	–	–	–
CC(C)Cc1ccc(C(C)c2nc3ccc([N+](=O)[O-])cc3[nH]2)cc1 (stereo not drawn)	38%	29.4%	19.2%	–	–	–	–
Cc1ccc2nc(C(C)c3ccc(CC(C)C)cc3)[nH]c2c1 (stereo not drawn)	58%	70.5%	38.4%	–	–	–	–
Nc1ccc(O)c(-c2nc3ccc(C(=O)c4ccccc4)cc3[nH]2)c1	62.6%	>100%	69.2%	153.38 µmol	16.94 µmol	1.1	8.95 nmol
CC(C)Cc1ccc(C(C)c2nc3ccc(C(=O)c4ccccc4)cc3[nH]2)cc1 (stereo not drawn)	68.1%	>100%	61.5%	131.5 µmol	14.12 µmol	0.7	11.28 nmol
c1ccc([C@H]2CN3CCSC3=N2)cc1 [LEVAMISOLE]	–	88.2%	65.3%	–	–	–	–
COc1ccc2nc(-c3cc(N)ccc3O)[nH]c2c1	55.7%	70.5%	46.2%	–	–	–	–
COc1ccc2nc(C(C)c3ccc(CC(C)C)cc3)[nH]c2c1 (stereo not drawn)	64.7%	52.9%	42.3%	–	–	–	–
Nc1ccc(O)c(C(=O)Nc2nc3ccc(C(=O)c4ccccc4)cc3[nH]2)c1	52.1%	-17.6%	-26.9%	–	–	–	–
Nc1ccc(O)c(C(=O)Nc2nc3ccccc3[nH]2)c1	50%	-29.4%	-34.6%	–	–	–	–
Nc1ccc(O)c(-c2nc3ccccc3[nH]2)c1	54.6%	>100%	61.5%	178.18 µmol	18.78 µmol	0.58	5.47 nmol
Cc1ccc2nc(NC(=O)c3cc(N)ccc3O)[nH]c2c1	48.8%	-35.2%	-38.4%	–	–	–	–
